Most compounds without a hit are left out; they make up all but 4% or so of the library.
DAGLB inhibitor: DAGLB lipase inhibitors, primary screen, biochemical, fluorescence, HTS | inhibition, % at 5.17 µM | AID 504411, 2011 | 340,000 tested, 0.059% active | Diacylglycerol lipase-beta (Homo sapiens), Q8NCG7 | HEK293T DAGLB membrane lysate, EnzChek fluorogenic substrate; in the data active = inhibition above about 34%;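 note: 0% = enzyme with vehicle and 100% = wells lacking enzyme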
TAAR1 antag: human TAAR1 antagonists, primary screen, Fluo-8 calcium fluorescence, CHO RD-HGA16 cells; 360,000 tested, 1.5% active; Trace amine-associated receptor 1 (Homo sapiens), Q96RJ0; inhibition, % at 3 µM; antagonist;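 active = inhibition above a per-plate cutoff, the mean inhibition of test compounds on that plate plus 3 SD, cut at about 49% in these data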;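 note: 0% = DMSO plus EC80 beta-PEA response and 100% = DMSO alone without agonist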
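Test system – hTAAR1-expressing CHO RD-HGA16 cells, Gα16-coupled · Also added – β-PEA at EC80 concentration, post-compound challenge · Compound – 3 µM, single point · Incubation – dye loading 75 min at 37 °C, then 30 min room temperature · Measured by – Fluo-8 intracellular calcium dye fluorescence, real-time kinetic reads · Benchmarks – vehicle and agonist controls · Replicates – singlicate, one well per test compound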
MPTP inh: mitochondrial permeability transition pore inhibitors, primary screen, biochemical, isolated mouse mitochondria, absorbance; Ca2+ swelling absorbance, 30 min; inhibition, % at 10 µM; 360,000 tested, 1.4% active; AID 602449, 2012;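 active = inhibition of 50% or more, scaled per plate between neutral and stimulator controls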;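 note: 0% = DMSO wells given calcium and 100% = 1 mM EGTA wells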
TAAR1 ag: human TAAR1 agonists, primary screen, Fluo-8 calcium fluorescence, CHO RD-HGA16 cells. vehicle wells 0%, saturating PEA agonist 100%. activation, % at 3 µM. 360,000 tested, 0.99% active;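 active = activation above the mean activation of all test compounds in the run plus 3 SD, cut at about 38% in these data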
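test system = CHO RD-HGA16 cells carrying human TAAR1 plus Gα16 | schedule = 17-24 h seeding, 75 min 37 °C dye, 30 min RT | compound dosing = 3 µM single concentration | control set = DMSO and PEA EC100 | replicates = n 1 | signal = Fluo-8 fluorescence, 5 s baseline then 140 s kinetic read | measure = percent activation vs PEA EC100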
GPR7 antag: GPR7 receptor antagonists, primary screen, cell-based, fluorescence, single concentration | Neuropeptides B/W receptor type 1 (Homo sapiens), P48145 | GPR7-expressing cells, fluorescence antagonist assay | inhibition, % at 4.4 µM | 290,000 tested, 1.1% active | AID 1861, 2009; in the data active = inhibition above about 16%, passing the limit was not always enough;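 note: cells stimulated with the agonist NPW; 0% = agonist with vehicle and 100% = vehicle without agonist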
nonsel antag count: nonselective antagonists in TAAR1 counter-screen cells, counter-screen for hTAAR1 antagonist project, cell-based, fluorescence, calcium; shares compounds with TAAR1 antag; counterscreen cell line, antagonist mode; inhibition, % at 3 µM; 2,400 tested, 77% active; AID 651780, 2012; in the data active = inhibition above about 22%;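 note: CHO-Ga16 host cells stimulated with ATP at an EC80 level; 0% = agonist EC80 plus vehicle and 100% = vehicle without agonist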
TAAR1 ant conf: human TAAR1 antagonists, retest of hits, confirmation, cell-based, fluorescence; AID 651785, 2012; inhibition, % at 3 µM; shares compounds with TAAR1 antag; 2,400 tested, 40% active; TAAR1-expressing cells, fluorescence antagonist read-out; in the data active = inhibition above about 49%;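 note: CHO-Ga16 host cells challenged with agonist PEA near its EC80; 0% = agonist at EC80 plus vehicle and 100% = vehicle with no agonist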
Ga16 ag counter: calcium activation in Ga16-expressing cells, counter-screen for TAAR1 antagonist project, cell-based, fluorescence | shares compounds with TAAR1 antag | agonist counterscreen | activation, % at 3 µM | 2,400 tested, 18% active | AID 651953, 2012; in the data active = activation above about 12%;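 note: 0% = vehicle wells and 100% = saturating stimulus response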
TAAR1 ag count: TAAR1 activation by candidate antagonists – cell-based, fluorescence, counter-screen for TAAR1 antagonist project. shares compounds with TAAR1 antag. hTAAR1 cell line, agonist mode. activation, % at 3 µM. 2,400 tested, 2% active. AID 651955, 2012; in the data active = activation above about 37%;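 note: CHO cells stably expressing TAAR1 with calcium dye readout; 0% = DMSO vehicle and 100% = full agonist response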
Active calls of the source: *; / = no result shown.

SMILES | DAGLB inhibitor | TAAR1 antag | MPTP inh | TAAR1 ag | GPR7 antag | nonsel antag count | TAAR1 ant conf | Ga16 ag counter | TAAR1 ag count
COc1ccc(-n2c(=S)[nH]c3cc(C(=O)Nc4ccccc4OC)ccc3c2=O)cc1 | / | 5 | / | 0 | -3 | / | / | / | /
COc1ccccc1Nc1nnc(SCc2nnc(-c3cc(OC)c(OC)c(OC)c3)o2)s1 | 2 | 58* | 0 | 10 | -19 | 25* | 34 | 8 | 7
COc1ccc(C2=NOC(Cn3nc(C(=O)NCc4ccccc4OC)cc3-c3ccccc3)C2)cc1 (centres undefined) | -10 | 68* | 1 | 16 | / | 33* | 53* | 10 | 6
O=S1(=O)CC(N2CCCC2)CN1Cc1cn(Cc2cccc(Cl)c2)nn1 (centres undefined) | / | -14 | 0 | 0 | / | / | / | / | /
CCOc1ccc2nc(NC(=O)CS(=O)(=O)c3ccc(C)cc3)sc2c1 | 1 | 55* | 4 | 6 | -10 | 20 | 38 | 2 | 3
Cc1nc(SCC(=O)c2ccccc2)c(C#N)c(-c2ccco2)c1C(=O)NCc1ccco1 | 4 | 62* | -7 | 25 | 12 | 35* | 58* | 10 | 7
Cc1ccccc1NC(=O)N(C)[C@H]1C[C@H]2c3[nH]c4c(-c5ccccc5)cccc4c3CCN2C(=O)[C@H]1[C@H](C)O | / | 57* | / | 16 | / | 29* | 35 | 6 | 4
CC(C)[C@H](NS(=O)(=O)c1ccc2c(c1)OCCO2)C(=O)OCC(=O)Nc1cc(Cl)ccc1Cl | -10 | 76* | 2 | 21 | 0 | 39* | 61* | 11 | 11
Cc1cc(N2CCNC[C@@H]2C)ccc1N1CCN(Cc2ccccc2)[C@@H](C)C1 | / | -4 | / | 12 | / | / | / | / | /
O=C(Nc1cccc(-c2csc(Nc3ccc(Cl)cc3)n2)c1)c1ccccc1 | -2 | 41 | 1 | 4 | / | / | / | / | /
COc1ccc(OC)c(-c2cc(C(=O)Nc3ccccc3C(N)=O)c3ccccc3n2)c1 | / | 76* | 0 | 21 | / | 34* | 54* | 11 | 9
COCCN1C(=O)CSCC1(C)C(=O)Nc1ccc2c(c1)OCCO2 (centres undefined) | / | -7 | 6 | 0 | / | / | / | / | /
CCNC(=O)C1CCCN(C(=O)c2cc(C)oc2C)CC1 (centres undefined) | / | -19 | 0 | 0 | / | / | / | / | /
Cc1ccc(-c2cc(C(=O)Nc3c(C)n(C)n(-c4ccccc4)c3=O)c3ccccc3n2)cc1 | 0 | 49* | 0 | 10 | / | 30* | 40 | 6 | 3
N#Cc1nc(COc2ccc(Cl)cc2)oc1NCc1ccc2c(c1)OCO2 | 0 | 50* | -1 | 8 | 8 | 22* | 17 | 0 | -1
COc1ccc(-c2nc3c(Cl)cc(C(F)(F)F)cn3c2Cc2ccc(C)cc2)cc1OC | / | -15 | 2 | -1 | / | / | / | / | /
OC1CCC(NC(=S)Nc2ccc(SC(F)F)cc2)CC1 (centres undefined) | 0 | 18 | -2 | 2 | 3 | / | / | / | /
O=S1(=O)CC(N2CCC(c3ccccc3)CC2)CN1Cc1cn(Cc2ccc(C(F)(F)F)cc2)nn1 (centres undefined) | / | 37 | / | 10 | / | / | / | / | /
